Source: PubChem
CHO parental Ca: ATP-evoked calcium signal inhibitors, parental CHO, primary screen, counter-screen for OX1R antagonist project, cell-based, fluorescence, Fluo-8 calcium dye; parental CHO-K1, ATP-induced calcium, Fluo-8 fluorescence; inhibition, % at 5.6 µM; 330,000 tested, 0.63% active;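 active = inhibition above that plate's mean sample inhibition plus 3 SD, cut at about 26% in these data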
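Measured by: calcium-sensitive Fluo-8 fluorescence / Test system: CHO parental line / Controls: ATP-challenged DMSO wells low, unchallenged DMSO wells high / Measure: % inhibition / Compound: single nominal dose of 5.6 µM per compound / Replicates: single well per compound, no replicates / Reagent: ATP as calcium-mobilizing challenge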
TAAR1 antagonist: human TAAR1 antagonists, primary screen, Fluo-8 calcium fluorescence, CHO RD-HGA16 cells | inhibition, % at 3 µM | antagonist | 360,000 tested, 1.5% active | Trace amine-associated receptor 1 (Homo sapiens), Q96RJ0;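 active = inhibition above a per-plate cutoff, the mean inhibition of test compounds on that plate plus 3 SD, cut at about 49% in these data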
Target sequence (Q96RJ0 whole entry, looked up): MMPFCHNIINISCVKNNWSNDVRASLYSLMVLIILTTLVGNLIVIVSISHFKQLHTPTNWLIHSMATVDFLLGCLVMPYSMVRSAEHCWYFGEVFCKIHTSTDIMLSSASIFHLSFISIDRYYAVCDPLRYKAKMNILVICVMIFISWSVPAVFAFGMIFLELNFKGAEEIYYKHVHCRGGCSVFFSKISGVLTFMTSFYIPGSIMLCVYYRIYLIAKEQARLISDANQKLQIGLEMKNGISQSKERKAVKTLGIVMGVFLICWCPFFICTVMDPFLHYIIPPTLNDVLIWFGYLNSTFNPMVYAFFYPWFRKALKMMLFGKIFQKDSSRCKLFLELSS
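Test system – hTAAR1-expressing CHO RD-HGA16 cells, Gα16-coupled · Also added – β-PEA at EC80 concentration, post-compound challenge · Compound – 3 µM, single point · Incubation – dye loading 75 min at 37 °C, then 30 min room temperature · Measured by – Fluo-8 intracellular calcium dye fluorescence, real-time kinetic reads · Benchmarks – vehicle and agonist controls · Replicates – singlicate, one well per test compound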
OX1R antag-1: OX1R (HCRTR1) antagonists, primary screen, fluorescence, CHO/OX1R cells, Fluo-8 calcium, orexin A | Orexin/Hypocretin receptor type 1 (Homo sapiens), O43613 | Fluo-8 calcium fluorescence | inhibition, % at 5 µM | 330,000 tested, 0.43% active | AID 434989, 2010;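 active = inhibition above its plate's threshold, mean inhibition of all tested compounds on the plate plus 3 SD, cut at about 37% in these data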
TAAR1 ag: human TAAR1 agonists, primary screen, Fluo-8 calcium fluorescence, CHO RD-HGA16 cells; Trace amine-associated receptor 1 (Homo sapiens), Q96RJ0; vehicle wells 0%, saturating PEA agonist 100%; activation, % at 3 µM; 360,000 tested, 0.99% active;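 active = activation above the mean activation of all test compounds in the run plus 3 SD, cut at about 38% in these data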
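System: CHO RD-HGA16 cells carrying human TAAR1 plus Gα16; Incubation: 17-24 h seeding, 75 min 37 °C dye, 30 min RT; Measured by: Fluo-8 fluorescence, 5 s baseline then 140 s kinetic read; Control set: DMSO and PEA EC100; Replication: single well for each compound.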
OX1R antag-2: antagonists of human orexin 1 receptor (OX1R) | inhibition, % at 6.6 µM | 330,000 tested, 1.8% active | AID 485270, 2010 | OX1R-expressing cells, FRET antagonist read-out | Orexin/Hypocretin receptor type 1 (Homo sapiens), O43613; in the data active = inhibition mostly above about 38%, no sharp cut-off; inactive = mostly below about 40%
TAAR1 ag conf: human TAAR1 agonists, retest of hits, confirmation, Fluo-8 calcium fluorescence, CHO RD-HGA16 cells. activation, % at 3 µM. scaled: DMSO 0%, maximal phenethylamine 100%. 2,400 tested, 82% active. shares compounds with TAAR1 ag. AID 651783, 2012;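 active = activation above a cutoff set at the run's mean compound activation plus 3 SD, cut at about 39% in these data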
Ga16 nonsel ag: nonselective calcium mobilization agonists, CHO-Ga16 cells, counter-screen for hTAAR1 agonist project, cell-based, fluorescence, CHO-Ga16 parental line. 2,400 tested, 50% active. Fluo-8 calcium fluorescence; normalized to maximal ATP response, DMSO zero. shares compounds with TAAR1 ag. activation, % at 3 µM;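 active = activation above the run cutoff, the mean activation over all tested wells plus 3 SD, cut at about 12% in these data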
TAAR1 desensitize: TAAR1 desensitization by agonist hits, confirmation, counter-screen for TAAR1 agonist project, cell-based, fluorescence, tachyphylaxis | shares compounds with TAAR1 ag | CHO RD-HGA16 hTAAR1, Fluo-8 calcium, beta-PEA response inhibition | inhibition, % at 3 µM | 2,400 tested, 46% active;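 active = inhibition above the run cutoff, the mean inhibition of all test compounds plus 3 SD, cut at about 49% in these data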;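 also: beta-PEA stimulus applied at its EC80; loss of beta-PEA calcium signal after compound pretreatment read as receptor desensitization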
Ga16 nonsel ant: inhibition of ATP-evoked calcium response in CHO-Ga16 cells, counter-screen for TAAR1 agonist project, cell-based, fluorescence. shares compounds with TAAR1 ag. CHO-Ga16 ATP-induced calcium, Fluo-8 fluorescence. inhibition, % at 3 µM. 2,400 tested, 39% active;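 active = inhibition above the plate's mean compound inhibition plus 3 SD, computed per plate, cut at about 22% in these data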
Hits are given with their value. In the library only some 4% were active in any assay of this set; here they are far more common.

`O=C1CC2(CCN(C(=O)C3CC(=O)N(c4ccccc4)C3)CC2)Oc2ccccc21` (stereo not given) gave CHO parental Ca inactive, TAAR1 antagonist inactive, OX1R antag-1 inactive, TAAR1 ag inactive and OX1R antag-2 inactive.
CN1CCN(C(c2ccc(Cl)cc2)c2cc(Cl)c3cccnc3c2O)CC1 (stereo not given) was read as CHO parental Ca inactive, TAAR1 antagonist inactive, OX1R antag-1 inactive, TAAR1 ag 69, OX1R antag-2 inactive, TAAR1 ag conf 118, Ga16 nonsel ag 67, TAAR1 desensitize 49 and Ga16 nonsel ant inactive.
For O=C(Nc1cccc(-c2cn3cccnc3n2)c1)c1cccs1 the results were CHO parental Ca inactive, TAAR1 antagonist inactive, OX1R antag-1 inactive, TAAR1 ag inactive and OX1R antag-2 inactive.
For CCOC(=O)CC1=NN(c2ccccc2)C(=O)/C1=C\c1ccc(OC)cc1OC the results were CHO parental Ca inactive, TAAR1 antagonist inactive, OX1R antag-1 inactive, TAAR1 ag inactive and OX1R antag-2 inactive.
`CC(C)C[C@H]1CN=C(Nc2ccccc2)N1CCC1CCCC1` gave CHO parental Ca inactive, TAAR1 antagonist inactive, OX1R antag-1 inactive, TAAR1 ag inactive and OX1R antag-2 inactive.
For Nc1nc(N)c2cc(Sc3ccc(Cl)cc3)ccc2n1 the results were TAAR1 antagonist inactive, TAAR1 ag 60.3, TAAR1 ag conf 65.4, Ga16 nonsel ag 39.6, TAAR1 desensitize 56.5 and Ga16 nonsel ant 39.6.
Cc1ccc(SC/C(O)=C(\C#N)c2nc3ccccc3n2C)cc1 was read as CHO parental Ca inactive, TAAR1 antagonist 56, OX1R antag-1 inactive, TAAR1 ag 52, OX1R antag-2 inactive, TAAR1 ag conf inactive, Ga16 nonsel ag 51, TAAR1 desensitize inactive and Ga16 nonsel ant 53.
Screening CCOc1ccc(NCc2cccn2-c2nnc(N3CCC(C(=O)NCCCN4CC(C)CC(C)C4)CC3)s2)cc1 (stereo not given) returned CHO parental Ca inactive, TAAR1 antagonist inactive, OX1R antag-1 inactive, TAAR1 ag inactive and OX1R antag-2 inactive.
Screening CCCOc1ccc(OC(=O)c2ccc(Br)o2)cc1 returned CHO parental Ca 55.6, TAAR1 antagonist 101.6, OX1R antag-1 66.9, TAAR1 ag 136.8, OX1R antag-2 inactive, TAAR1 ag conf 114.6, Ga16 nonsel ag 94.6, TAAR1 desensitize 85.5 and Ga16 nonsel ant 79.1.
O=C(Nc1ccc(C(F)(F)F)cc1)c1ccccc1 was read as CHO parental Ca inactive, TAAR1 antagonist 63, OX1R antag-1 inactive, TAAR1 ag 52, OX1R antag-2 inactive, TAAR1 ag conf inactive, Ga16 nonsel ag 12, TAAR1 desensitize inactive and Ga16 nonsel ant inactive.
COc1ccc(CN2C(=O)C(CC(=O)NCCc3ccccn3)CC(C(=O)N(C)C)=C2C)cc1 (stereo not given) was read as TAAR1 antagonist inactive, TAAR1 ag 46, TAAR1 ag conf 62, Ga16 nonsel ag inactive, TAAR1 desensitize inactive and Ga16 nonsel ant inactive.
For CCCCC(=O)Nc1ccc(C(N)=O)cc1 the results were CHO parental Ca inactive, TAAR1 antagonist inactive, OX1R antag-1 inactive, TAAR1 ag inactive and OX1R antag-2 inactive.
For CCCOc1ccc(CCc2n[nH]c(=S)n2-c2ccccc2)cc1 the results were CHO parental Ca inactive, TAAR1 antagonist inactive, OX1R antag-1 inactive, TAAR1 ag inactive and OX1R antag-2 inactive.
For O=C(O)c1cccc(NC(=S)NC(=O)c2ccc3ccccc3c2)c1 the results were CHO parental Ca inactive, TAAR1 antagonist inactive, OX1R antag-1 inactive, TAAR1 ag 72.8, OX1R antag-2 inactive, TAAR1 ag conf inactive, Ga16 nonsel ag 30.8, TAAR1 desensitize inactive and Ga16 nonsel ant inactive.
`COC(=O)c1cnc(Nc2nc(C(N)Cc3ccccc3)cs2)nc1C(F)(F)F` (stereo not given) gave TAAR1 antagonist inactive, TAAR1 ag 63.5, TAAR1 ag conf 50.0, Ga16 nonsel ag 26.9, TAAR1 desensitize inactive and Ga16 nonsel ant 23.4.
Screening O=C(C1=C(O)C(=O)N(CCc2ccccc2)C1c1cccnc1)c1ccco1 (stereo not given) returned CHO parental Ca inactive, TAAR1 antagonist inactive, OX1R antag-1 inactive, TAAR1 ag 47.3, OX1R antag-2 inactive, TAAR1 ag conf 59.3, Ga16 nonsel ag inactive, TAAR1 desensitize inactive and Ga16 nonsel ant inactive.
For CCCCOc1ccc(CSCCN)cc1Cl the results were CHO parental Ca inactive, TAAR1 antagonist inactive, OX1R antag-1 inactive, TAAR1 ag 76.8, OX1R antag-2 inactive, TAAR1 ag conf 64.0, Ga16 nonsel ag inactive, TAAR1 desensitize inactive and Ga16 nonsel ant inactive.
Clc1ccc(Cn2ncc3c(NCc4ccccc4)ncnc32)cc1 was read as CHO parental Ca inactive, TAAR1 antagonist inactive, OX1R antag-1 inactive, TAAR1 ag 53.3, OX1R antag-2 inactive, TAAR1 ag conf 51.0, Ga16 nonsel ag 37.6, TAAR1 desensitize inactive and Ga16 nonsel ant 30.0.
Screening COc1cccc2[nH]c3c(Cl)ncnc3c12 returned CHO parental Ca inactive, TAAR1 antagonist inactive, OX1R antag-1 inactive, TAAR1 ag inactive and OX1R antag-2 inactive.
For CN1CCN(c2ccc(NC(=O)c3cccc(OCc4ccccc4)c3)cc2)CC1 the results were CHO parental Ca inactive, TAAR1 antagonist inactive, OX1R antag-1 inactive, TAAR1 ag 54, OX1R antag-2 inactive, TAAR1 ag conf 60, Ga16 nonsel ag inactive, TAAR1 desensitize 71 and Ga16 nonsel ant inactive.
